Experimental data taken from ChEMBL document CHEMBL1275408, “A chemical genomic screen in Saccharomyces cerevisiae reveals a role for diphthamidation of translation elongation factor 2 in inhibition of protein synthesis by sordarin” (2008).
Active and inactive are the calls of the source. No cut-off for these calls is given here.

Columns and labels:
Saccharomyces cerevisiae [1] = assay: Antifungal activity against Saccharomyces cerevisiae BY4741 harboring DPH1 YIL103W mutant gene by spectrophotometry; format: functional
How it was run: (§1)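 Screen of BY4741 KanMX4 deletion strains pre-grown 3 days at 28°C in YPD with G418 (150 mg/liter), then pinned into liquid SC containing GM193663. The sensitivity screen used 2 ng/ml; the resistance screen used 62.5 ng/ml, with validation at 62.5, 125 and 500 ng/ml. OD595 was read every 24 h over 5 days at 28°C. Growth was scored relative to wild type and to drug-free controls. Retests were at least in duplicate.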

Saccharomyces cerevisiae [2] = assay: Antifungal activity against Saccharomyces cerevisiae BY4741 harboring YHR151C mutation in unknown gene by spectrophotometry; format: functional
How it was run: (§2)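 Deletion strains from the nonessential haploid MATa BY4741 collection (KanMX4 replacement) were grown in YPD with G418 at 28°C for 3 days, then pinned into liquid SC with or without sordarin derivative GM193663 (2 ng/ml for sensitivity, 62.5 ng/ml for resistance). Cultures were kept at 28°C and read at OD595 every 24 h for 5 days. Growth was scored against wild type on the same plate and against the drug-free control. Hits were retested at least in duplicate.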

Saccharomyces cerevisiae [3] = assay: Antifungal activity against Saccharomyces cerevisiae BY4741 harboring deletion mutation in dph1 gene at 100 ng/ml by plate assay; format: functional, organism-based
How it was run: (§3)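 Spot test on solid SC glucose plates with or without 100 ng/ml sordarin. Drops of 10^5 cells plus 10-fold serial dilutions of each dph deletion strain were spotted alongside the parental strain. Plates were incubated at 28°C for 6 days and imaged every 24 h.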

Saccharomyces cerevisiae [4] = assay: Antifungal activity against Saccharomyces cerevisiae BY4741 harboring RPL21A YBR191W mutant gene by spectrophotometry; format: functional
How it was run: (§4)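 Haploid MATa BY4741 KanMX4 deletion strains pinned from frozen stocks into YPD + G418 (150 mg/liter), grown 3 days at 28°C to confluence, then pin-replicated into SC liquid with no drug or sordarin derivative GM193663 (2 ng/ml sensitivity; 62.5 ng/ml resistance). 28°C, OD595 read every 24 h for 5 days; growth scored relative to wild type on same plate and to untreated mutant.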

Saccharomyces cerevisiae [5] = assay: Antifungal activity against Saccharomyces cerevisiae BY4741 harboring RPL16B YNL069C mutant gene by spectrophotometry; format: functional; how it was run: as §4
Saccharomyces cerevisiae [6] = assay: Antifungal activity against Saccharomyces cerevisiae BY4741 harboring YBL100C mutation assessed as reduction in fungal growth at 2 ng/ml by spectrophotometry; format: functional, organism-based
How it was run: (§5)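 Deletion strains (BY4741 background) pre-grown 3 days at 28°C in YPD + G418 (150 mg/liter), then pin-replicated into SC liquid containing 2 ng/ml GM193663 or no drug. 28°C, OD595 every 24 h over 5 days; growth scored against wild type on same plate and against drug-free mutant control; hits retested at least in duplicate at 2 ng/ml.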

Saccharomyces cerevisiae [7] = assay: Antifungal activity against Saccharomyces cerevisiae BY4741 harboring RBS1 YDL189W mutant gene by spectrophotometry; format: functional; how it was run: as §4
Saccharomyces cerevisiae [8] = assay: Antifungal activity against Saccharomyces cerevisiae BY4741 harboring MRPL11 YDL202W mutant gene by spectrophotometry; format: functional; how it was run: as §4
Saccharomyces cerevisiae [9] = assay: Antifungal activity against Saccharomyces cerevisiae BY4741 harboring MRP21 YBL090W mutant gene by spectrophotometry; format: functional; how it was run: as §1
Saccharomyces cerevisiae [10] = assay: Antifungal activity against Saccharomyces cerevisiae BY4741 harboring AMS1 YGL156W mutant gene by spectrophotometry; format: functional; how it was run: as §1
Saccharomyces cerevisiae [11] = assay: Antifungal activity against Saccharomyces cerevisiae BY4741 harboring CUE1 YMR264W mutant gene by spectrophotometry; format: functional; how it was run: as §1
Saccharomyces cerevisiae [12] = assay: Antifungal activity against Saccharomyces cerevisiae BY4741 harboring THI20 YOL055C mutant gene by spectrophotometry; format: functional; how it was run: as §4
Saccharomyces cerevisiae [13] = assay: Antifungal activity against Saccharomyces cerevisiae BY4741 harboring PRE9 YGR135W mutant gene by spectrophotometry; format: functional; how it was run: as §4
Saccharomyces cerevisiae [14] = assay: Antifungal activity against Saccharomyces cerevisiae BY4741 harboring deletion mutation in dph4 gene at 100 ng/ml by plate assay; format: functional, organism-based; how it was run: as §3
Saccharomyces cerevisiae [15] = assay: Antifungal activity against Saccharomyces cerevisiae BY4741 harboring BUD9 YGR041W mutant gene by spectrophotometry; format: functional; how it was run: as §1
Saccharomyces cerevisiae [16] = assay: Antifungal activity against Saccharomyces cerevisiae BY4741 harboring IBD2 YNL164C mutant gene by spectrophotometry; format: functional; how it was run: as §1
Saccharomyces cerevisiae [17] = assay: Antifungal activity against Saccharomyces cerevisiae BY4741 harboring GRR1 YJR090C mutant gene by spectrophotometry; format: functional; how it was run: as §1
Saccharomyces cerevisiae [18] = assay: Antifungal activity against Saccharomyces cerevisiae BY4741 harboring ARN1 YHL040C mutant gene by spectrophotometry; format: functional; how it was run: as §1
Saccharomyces cerevisiae [19] = assay: Antifungal activity against Saccharomyces cerevisiae BY4741 harboring STE1 YDR410C mutant gene by spectrophotometry; format: functional; how it was run: as §4
Saccharomyces cerevisiae [20] = assay: Antifungal activity against Saccharomyces cerevisiae BY4741 harboring ATP1 YBL099W mutant gene assessed as reduction in fungal growth at 2 ng/ml by spectrophotometry; format: functional, organism-based
How it was run: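 Haploid BY4741 KanMX4 deletion strains pre-grown in YPD with G418 (150 mg/liter) for 3 days at 28°C. They were then pin-replicated into liquid SC with sordarin derivative GM193663 at 2 ng/ml, or without drug. Plates were incubated at 28°C and OD595 read every 24 h for 5 days. Growth was scored against wild type on the same plate and against the drug-free mutant. Hits were retested at least in duplicate.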

Saccharomyces cerevisiae [21] = assay: Antifungal activity against Saccharomyces cerevisiae BY4741 harboring TOK1 YJL093C mutant gene by spectrophotometry; format: functional; how it was run: as §4
Saccharomyces cerevisiae [22] = assay: Antifungal activity against Saccharomyces cerevisiae BY4741 harboring JJJ3/DPH4 YJR097W mutant gene by spectrophotometry; format: functional; how it was run: as §1
Saccharomyces cerevisiae [23] = assay: Antifungal activity against Saccharomyces cerevisiae BY4741 harboring ARN2 YHL047C mutant gene by spectrophotometry; format: functional; how it was run: as §1
Saccharomyces cerevisiae [24] = assay: Antifungal activity against Saccharomyces cerevisiae BY4741 harboring YKL098W mutation in unknown gene by spectrophotometry; format: functional; how it was run: as §2
Saccharomyces cerevisiae [25] = assay: Antifungal activity against Saccharomyces cerevisiae BY4741 harboring YBR255W mutation in unknown gene by spectrophotometry; format: functional; how it was run: as §4
Saccharomyces cerevisiae [26] = assay: Antifungal activity against Saccharomyces cerevisiae BY4741 harboring ECM3 YOR092W mutant gene by spectrophotometry; format: functional; how it was run: as §1
Saccharomyces cerevisiae [27] = assay: Antifungal activity against Saccharomyces cerevisiae BY4741 harboring RPL1B YGL135W mutant gene by spectrophotometry; format: functional; how it was run: as §4
Saccharomyces cerevisiae [28] = assay: Antifungal activity against Saccharomyces cerevisiae BY4741 harboring MRP20 YDR405W mutant gene by spectrophotometry; format: functional; how it was run: as §1
Saccharomyces cerevisiae [29] = assay: Antifungal activity against Saccharomyces cerevisiae BY4741 harboring YSC83 YHR017W mutant gene by spectrophotometry; format: functional; how it was run: as §2
Saccharomyces cerevisiae [30] = assay: Antifungal activity against Saccharomyces cerevisiae BY4741 harboring MRPL3 YMR024W mutant gene by spectrophotometry; format: functional; how it was run: as §4
Saccharomyces cerevisiae [31] = assay: Antifungal activity against Saccharomyces cerevisiae BY4741 harboring MOH1 YBL049W mutant gene by spectrophotometry; format: functional; how it was run: as §1
Saccharomyces cerevisiae [32] = assay: Antifungal activity against Saccharomyces cerevisiae BY4741 harboring DAL7 YIR031C mutant gene by spectrophotometry; format: functional; how it was run: as §1
Saccharomyces cerevisiae [33] = assay: Antifungal activity against Saccharomyces cerevisiae BY4741 harboring SSQ1 YLR369W mutant gene assessed as reduction in fungal growth at 2 ng/ml by spectrophotometry; format: functional, organism-based; how it was run: as §5
Saccharomyces cerevisiae [34] = assay: Antifungal activity against Saccharomyces cerevisiae BY4741 harboring RPS18A YDR450W mutant gene by spectrophotometry; format: functional; how it was run: as §4

In the case of `CO[C@H]1[C@@H](O)[C@H](O)[C@H](OC[C@@]23C[C@@H]4[C@H](C)CC[C@H]4[C@@]4(C=O)CC2C=C(C(C)C)[C@@]34C(=O)O)O[C@@H]1C` [SORDARIN], the MIC (Saccharomyces cerevisiae [1]) is reported as over 0.5 µg/mL, the MIC (Saccharomyces cerevisiae [2]) is reported as over 0.5 µg/mL and the MIC (Saccharomyces cerevisiae [3]) is reported as “inactive”. For the same compound, the MIC (Saccharomyces cerevisiae [4]) was over 0.125 µg/mL, the MIC (Saccharomyces cerevisiae [5]) was over 0.125 µg/mL and the Activity (Saccharomyces cerevisiae [6]) was “Active”. For the same compound, the MIC (Saccharomyces cerevisiae [7]) was over 0.5 µg/mL, the MIC (Saccharomyces cerevisiae [8]) was over 0.0625 µg/mL and the MIC (Saccharomyces cerevisiae [9]) was over 0.5 µg/mL. For the same compound, the MIC (Saccharomyces cerevisiae [10]) was over 0.125 µg/mL, the MIC (Saccharomyces cerevisiae [11]) was over 0.0625 µg/mL and the MIC (Saccharomyces cerevisiae [12]) was over 0.5 µg/mL. For the same compound, the MIC (Saccharomyces cerevisiae [13]) was over 0.5 µg/mL, the MIC (Saccharomyces cerevisiae [14]) was “inactive” and the MIC (Saccharomyces cerevisiae [15]) was over 0.125 µg/mL. It also gave an MIC (Saccharomyces cerevisiae [16]) of over 0.5 µg/mL, an MIC (Saccharomyces cerevisiae [17]) of over 0.5 µg/mL and an MIC (Saccharomyces cerevisiae [18]) of over 0.5 µg/mL. The MIC (Saccharomyces cerevisiae [19]) was over 0.125 µg/mL, the Activity (Saccharomyces cerevisiae [20]) was “Active” and the MIC (Saccharomyces cerevisiae [21]) was over 0.125 µg/mL. The MIC (Saccharomyces cerevisiae [22]) was over 0.125 µg/mL, the MIC (Saccharomyces cerevisiae [23]) was over 0.5 µg/mL and the MIC (Saccharomyces cerevisiae [24]) was over 0.5 µg/mL. For the same compound, the MIC (Saccharomyces cerevisiae [25]) was over 0.5 µg/mL, the MIC (Saccharomyces cerevisiae [26]) was over 0.125 µg/mL and the MIC (Saccharomyces cerevisiae [27]) was over 0.5 µg/mL. It also gave an MIC (Saccharomyces cerevisiae [28]) of over 0.5 µg/mL, an MIC (Saccharomyces cerevisiae [29]) of over 0.5 µg/mL and an MIC (Saccharomyces cerevisiae [30]) of over 0.125 µg/mL. The MIC (Saccharomyces cerevisiae [31]) was over 0.5 µg/mL, the MIC (Saccharomyces cerevisiae [32]) was over 0.125 µg/mL and the Activity (Saccharomyces cerevisiae [33]) was “Active”. For the same compound, the MIC (Saccharomyces cerevisiae [34]) was over 0.0625 µg/mL.
